In ChEMBL document CHEMBL3792290, “Part 1: Notch-sparing γ-secretase inhibitors: The identification of novel naphthyl and benzofuranyl amide analogs” (Bioorg Med Chem Lett, 2016):
pIC50: −log10 of the molar value. ≈ marks a conversion by molar mass, not a printed value.

How the values were obtained:
[1] = Inhibition of human gamma-secretase expressed in CHO cells assessed as effect on Notch1 processing at 100 uM using N100-Flag as substrate incubated for 4 hrs by Western blot analysis relative to DMSO control; type: cell-based
Outline: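 Purified human γ-secretase from CHO cells stably overexpressing all four components; E. coli-expressed purified C100-Flag (APP) or N100-Flag (Notch) substrate; compounds at 100 μM final in 0.2% CHAPSO/HEPES pH 7.0 with 0.08% phosphatidylcholine, 0.02% phosphatidylethanolamine, DMSO <1% final; 37°C, 4 h; stopped with 0.5% SDS; Aβ40 by ELISA or Notch1 processing by Western blot, versus DMSO control.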

[2] = biological target: T1, Gamma-secretase (Homo sapiens) (UniProt Q96BI3+Q9NZ42+Q8WW43+P49768+Q92542+P49810); assay: Inhibition of purified human gamma-secretase expressed in CHO cells assessed as suppression of amyloid beta 40 production at 100 uM using C100-Flag as substrate incubated for 4 hrs by ELISA relative to DMSO control
Gamma-secretase [3] = assay: Inhibition of gamma-secretase (unknown origin) assessed as suppression of amyloid beta 42 production by cell-based assay; parameters: species or system Homo sapiens
Gamma-secretase [4] = assay: Inhibition of human gamma-secretase expressed in CHO cells assessed as suppression of amyloid beta 40 production using C100-Flag as substrate incubated for 4 hrs by ELISA relative to DMSO control; type: cell-based
Outline: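 Enzyme from CHO cells stably overexpressing all four γ-secretase components, purified; C100-Flag substrate expressed in E. coli; reaction in 0.2% CHAPSO/HEPES pH 7.0 containing 0.08% phosphatidylcholine and 0.02% phosphatidylethanolamine, final DMSO <1%; incubated 37°C for 4 h, quenched with SDS (0.5% final); Aβ40 quantified by specific ELISA as percent of DMSO control.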

[5] = Inhibition of gamma-secretase (unknown origin) assessed as suppression of Notch1 processing by cell-based assay; details: Homo sapiens
Gamma-secretase [6] = assay: Inhibition of gamma-secretase (unknown origin) assessed as suppression of amyloid beta 40 production by cell-based assay; parameters: species or system Homo sapiens
[7] = biological target: T1, Gamma-secretase (Homo sapiens); assay: Inhibition of gamma-secretase (unknown origin) assessed as suppression of amyloid beta 42 production at 100 uM by cell-based assay
[8] = Solubility of compound in PBS buffer at pH 7.4; type: physicochemical
[9] = Metabolic stability in rat liver microsomes assessed as parent compound remaining after 60 mins; type: ADME; details: read-out: Stability
[10] = Lipophilicity, logD of the compound; type: physicochemical; details: octanol/water
[11] = Protein binding in human plasma; type: ADME, cell-free; details: read-out: PPB (converted)
[12] = Metabolic stability in human liver microsomes assessed as parent compound remaining after 60 mins; type: ADME; details: read-out: Stability
[13] = Permeability of compound from apical to basolateral side; type: ADME; details: not told; read-out: permeability
Gamma-secretase [14] = assay: Inhibition of human gamma-secretase expressed in CHO cells assessed as suppression of amyloid beta 42 production using C100-Flag as substrate incubated for 4 hrs by ELISA; type: cell-based

inhibition (INH) [1] | inhibition [2] [%] | SMILES | other results
Not Active | 41 | CC(C)N(Cc1ccc(Cl)c(Cl)c1)C(=O)c1ccc2ccccc2c1O | pIC50 (Gamma-secretase [3]): 4.07
Not Active | 35 | COc1cc(CN(C(=O)c2ccc3ccccc3c2)C(C)C)cc(OC)c1 | –
– | 27 | CC(C)N(Cc1cc(F)cc(F)c1)C(=O)c1ccc2ccccc2c1O | –
Not Active | 34 | CC(C)N(Cc1ccc(F)c(F)c1)C(=O)c1ccc2ccccc2c1 | –
– | 15 | CN(Cc1ccccc1)C(=O)c1ccc2ccccc2c1 | –
– | 0 | Cc1c(C(=O)N(Cc2ccc(Cl)c(Cl)c2)C(C)C)oc2ccccc12 | –
– | 27 | CC(C)N(Cc1ccccc1)C(=O)c1ccc(-c2ccccc2)cc1 | –
Not Active | 58 | CC(C)N(Cc1ccc(Cl)c(Cl)c1)C(=O)c1ccc2ccccc2c1 | pIC50 (Gamma-secretase [3]): 3.87
Not Active | 51 | CC(C)N(Cc1ccc(Cl)c(Cl)c1)C(=O)c1cc2ccccc2o1 | –
Not Active | 19 | COc1cccc(CN(C(=O)c2ccc3ccccc3c2)C(C)C)c1 | –
– | 31 | CC(C)N(Cc1ccc(C#N)cc1)C(=O)c1ccc2ccccc2c1 | –
– | 14 | CC(C)N(Cc1ccccc1)C(=O)c1ccc2occc2c1 | –
Not Active | 75 | COc1cccc2cc(C(=O)N(Cc3ccc(Cl)c(Cl)c3)C(C)C)oc12 | inhibition [7]: 81%
Active | 50 | CC(C)N(Cc1ccccc1)C(=O)c1cnc2ccccc2c1 | –
Not Active | 67 | CC(C)N(Cc1ccccc1)C(=O)c1ccc2ccccc2c1O | pIC50 (Gamma-secretase [3]): 4.02
Active | 85 | CC(C)N(Cc1ccccc1)C(=O)c1ccc(C(C)(C)C)cc1 | –
Not Active | 33 | COc1ccc(CN(C(=O)c2ccc3ccccc3c2O)C(C)C)cc1 | pIC50 (Gamma-secretase [3]): 4.02
Not Active | 23 | COc1cccc2cc(C(=O)N(Cc3ccc(Cl)c(F)c3)C(C)C)oc12 | –
Not Active | 40 | CC(C)N(Cc1ccccc1)C(=O)c1cc2ccccc2o1 | –

Second part, the compound before the results:

SMILES | inhibition (INH) [1] | inhibition [2] [%] | other results
COc1ccc(CN(C(=O)c2ccc3ccccc3c2)C(C)C)cc1 | Active | 47 | –
CC(C)N(Cc1ccccc1)C(=O)c1ccccc1 | – | 10 | –
O=C(c1ccc2ccccc2c1)N(Cc1ccccc1)C1CC1 | Not Active | 37 | –
COC(=O)c1ccc(CN(c2cc(F)ccc2F)S(=O)(=O)c2ccc(F)cc2)cc1 | – | – | pIC50 (Gamma-secretase [4]): 6.24
CCC(CC)N(Cc1ccc(C(=O)O)cc1)S(=O)(=O)c1ccc(Cl)cc1 | – | – | pIC50 [5]: 5.00; pIC50 (Gamma-secretase [3]): 6.89; pIC50 (Gamma-secretase [6]): 6.92
CC(C)N(Cc1ccccc1)C(=O)c1ccc2ccccc2c1 | Not Active | 58 | inhibition [7]: 81%; solubility [8]: 63 µM (≈ 19.1 µg/mL); remaining at 1 h [9]: 1%; logD [10]: 4.2; fraction unbound [11]: 0.043; remaining at 1 h [12]: 28%; Papp A→B [13]: 39.6 ×10⁻⁶ cm/s
CC(C)N(Cc1cc(F)cc(F)c1)C(=O)c1ccc2ccccc2c1 | – | 21 | –
CCOc1cccc2cc(C(=O)N(Cc3ccc(Cl)c(Cl)c3)C(C)C)oc12 | Not Active | 58 | –
CC(C)(C)N(Cc1ccccc1)C(=O)c1ccc2ccccc2c1 | Not Active | 52 | –
CC(C)N(Cc1ccccc1)C(=O)c1cn(C)c2ccccc12 | – | 0 | –
O=C(NCc1ccccc1)c1ccc2ccccc2c1 | – | 0 | –
CC(C)N(Cc1ccc(N2CCCCC2)cc1)C(=O)c1ccc2ccccc2c1 | Active | 38 | –
O=S(=O)(c1ccc(F)cc1)N(Cc1ccccc1OC1CCOCC1)c1cc(F)ccc1F | – | – | pIC50 (Gamma-secretase [3]): 6.21; pIC50 (Gamma-secretase [14]): 6.40; pIC50 (Gamma-secretase [4]): 6.44
CC(C)N(Cc1cccc(C#N)c1)C(=O)c1ccc2ccccc2c1 | – | 31 | –
CC(C)N(Cc1ccccc1)C(=O)c1cccc(Oc2ccccc2)c1 | Active | 50 | –
CC(C)N(Cc1ccc(F)c(F)c1)C(=O)c1ccc2ccccc2c1O | Not Active | 49 | –
COc1cccc2cc(C(=O)N(Cc3ccc(F)c(Cl)c3)C(C)C)oc12 | Not Active | 49 | –
CC(C)N(Cc1ccccc1)C(=O)c1cnc2cc(Cl)ccc2c1O | Not Active | 33 | –
